What was measured:
HCT-116 = assay: Antiproliferative activity against human HCT-116 cells assessed as inhibition of cell viability measured after 72 hrs by MTT assay; format: functional, cell-based; conditions: HCT-116, 72 h
How it was run: (§1)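 Cells kept at 37 °C, 5% CO₂ in RPMI 1640, L-15 or DMEM with 10% FBS and 1% penicillin-streptomycin. Plated at 2-4 × 10³ cells/well and dosed 24 h after plating. After 72 h exposure, MTT added for 2-4 h at 37 °C. Formazan dissolved in DMSO, absorbance read at 570 nm. IC50 is the mean of at least three independent experiments.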

SW-620 = assay: Antiproliferative activity against human SW-620 cells assessed as inhibition of cell viability measured after 72 hrs by MTT assay; format: functional, cell-based; conditions: SW-620, 72 h; how it was run: as §1
HT-29 = assay: Antiproliferative activity against human HT-29 cells assessed as inhibition of cell viability measured after 72 hrs by MTT assay; format: functional, cell-based; conditions: HT-29, 72 h; how it was run: as §1
HCT-15 = assay: Antiproliferative activity against human HCT-15 cells assessed as inhibition of cell viability measured after 72 hrs by MTT assay; format: functional, cell-based; conditions: HCT-15, 72 h; how it was run: as §1
DLD-1 = assay: Antiproliferative activity against human DLD-1 cells assessed as inhibition of cell viability measured after 72 hrs by MTT assay; format: functional, cell-based; conditions: DLD-1, 72 h; how it was run: as §1
[1] = Inhibition of dimerization of N-terminal His6-tagged human c-Myc bHLHZip domain (353 to 439 residues)/Max(151 residues) (unknown origin) expressed in Escherichia coli BL21DE3 measured after 1 hr by ELISA
How it was run: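 Myc bHLHZip (5.5 μg/well) was coated at 4 °C for 24 h in PBS pH 7.0 buffer (EDTA, KCl, MgCl2, glycerol, NP40, DTT), then blocked with 3% BSA for 2 h at 37 °C. Detection used rabbit anti-c-Myc, HRP anti-rabbit and TMB, read at 450 nm.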

Homo sapiens = species: Homo sapiens; assay: Inhibition of dimerization of N-terminal His6-tagged human c-Myc bHLHZip domain (353 to 439 residues)/Max(151 residues) (unknown origin) expressed in Escherichia coli BL21DE3 assessed as inhibition of c-Myc/Max/DNA complex formation at 20 uM preincubated with c-Myc/Max for 1.5 hrs followed by incubation with DNA oligo for 0.5 hrs by EMSA analysis relative to control; conditions: time 2.0 hrs
How it was run: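 Gel-shift used His-tagged Myc/Max complex (50 nM) with a biotinylated E-box duplex oligo (50 nM). Buffer was PBS pH 7.0 with 10 mM EDTA, 500 mM KCl, 30 mM MgCl2, 5% glycerol, 0.1% NP40, 1.5 mM DTT and 10% DMSO. Protein was preincubated with compound at 20 μM for 1.5 h at room temperature, then DNA was added for 0.5 h. Inhibition is relative to DMSO; three independent experiments.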

| IC50 (HCT-116) [µM] | IC50 (SW-620) [µM] | IC50 (HT-29) [µM] | IC50 (HCT-15) [µM] | IC50 (DLD-1) [µM] | IC50 [1] [µM] | inhibition (Homo sapiens) [%] | SMILES |
| --- | --- | --- | --- | --- | --- | --- | --- |
| 2.62 | 6.97 | 1.89 | 2.65 | 1.91 | 86 | 48.7 | COc1ccc(CNCc2c(OC)cc(Oc3cccc(Nc4ccccc4)c3)cc2OC)cc1 |
| 6.23 | 11.2 | 3.06 | 5.41 | 3.52 | 129 | 29.3 | COc1cc(Oc2cccc(Nc3ccccc3)c2)cc(OC)c1CNCc1ccc(Br)cc1 |
| > 20 | > 20 | > 20 | 8.97 | > 20 | > 150 | 6.1 | COc1cc(Oc2cccc(Nc3ccccc3)c2)cc(OC)c1CN(CCO)CCO |
| > 20 | > 20 | 8.5 | 8.93 | 8.57 | 105 | 42.1 | COc1cc(Oc2cccc(Nc3ccccc3)c2)cc(OC)c1CNCc1ccc2c(c1)OCO2 |
| 3.32 | 5.77 | 1.25 | 2.88 | 1.86 | 87 | 46.2 | COc1cc(Oc2cccc(Nc3ccccc3)c2)cc(OC)c1CNCCc1ccc(C)cc1 |
| 3.19 | 8.95 | 2.52 | 2.34 | 2.87 | 95 | 40.5 | COc1cc(Oc2cccc(Nc3ccccc3)c2)cc(OC)c1CNCCc1ccc(F)cc1 |
| 3.11 | 11 | 2.75 | 3.35 | 5.92 | 107 | 42.3 | COc1ccc(CCNCc2ccc(Oc3cccc(Nc4ccccc4)c3)c(OC)c2)cc1 |
| > 20 | > 20 | 3.53 | 6.51 | 7.37 | 147 | 12.6 | COc1cc(Oc2cccc(Nc3ccccc3)c2)cc(OC)c1CNC12CC3CC(CC(C3)C1)C2 |
| 12.9 | > 20 | > 20 | 15.6 | > 20 | > 150 | 3.2 | COc1cc(Oc2cccc(Nc3ccccc3)c2)cc(OC)c1CN(C)C |
| 3.31 | 6.34 | 3.35 | 4.85 | 3.74 | 123 | 25.7 | COc1cc(Oc2cccc(Nc3ccccc3)c2)cc(OC)c1CNCc1ccc(Cl)cc1 |
| > 20 | > 20 | > 20 | 5.09 | > 20 | > 150 | 8.9 | CCN1CCN(Cc2c(OC)cc(Oc3cccc(Nc4ccccc4)c3)cc2OC)CC1 |
| 4.07 | 7.49 | 3.34 | 5.02 | 5.22 | 125 | 26.4 | COc1cc(Oc2cccc(Nc3ccccc3)c2)cc(OC)c1CNCc1ccccc1 |
| > 20 | > 20 | 12.3 | 6.14 | > 20 | > 150 | 1.7 | COc1cc(Oc2cccc(Nc3ccccc3)c2)cc(OC)c1CNC1CC1 |
| 3.4 | 3.65 | 2.12 | 1.19 | 2.32 | 72 | 67.4 | COc1ccccc1CCNCc1c(OC)cc(Oc2cccc(Nc3ccccc3)c2)cc1OC |
| > 20 | > 20 | > 20 | > 20 | > 20 | > 150 | – | COc1cc(Oc2cccc(Nc3ccccc3)c2)cc(OC)c1CNC(C)C |
